{
  "source": "paper PMC3372611",
  "about": "(Biochemical Pharmacology, 2012)",
  "key": {"PMAT I89M mutant [1]": {"molecular_target": "T1, PMAT I89M mutant (Homo sapiens, UniProt Q7RTT9, I89M)", "T1 sequence (Q7RTT9 1-530 I89M)": "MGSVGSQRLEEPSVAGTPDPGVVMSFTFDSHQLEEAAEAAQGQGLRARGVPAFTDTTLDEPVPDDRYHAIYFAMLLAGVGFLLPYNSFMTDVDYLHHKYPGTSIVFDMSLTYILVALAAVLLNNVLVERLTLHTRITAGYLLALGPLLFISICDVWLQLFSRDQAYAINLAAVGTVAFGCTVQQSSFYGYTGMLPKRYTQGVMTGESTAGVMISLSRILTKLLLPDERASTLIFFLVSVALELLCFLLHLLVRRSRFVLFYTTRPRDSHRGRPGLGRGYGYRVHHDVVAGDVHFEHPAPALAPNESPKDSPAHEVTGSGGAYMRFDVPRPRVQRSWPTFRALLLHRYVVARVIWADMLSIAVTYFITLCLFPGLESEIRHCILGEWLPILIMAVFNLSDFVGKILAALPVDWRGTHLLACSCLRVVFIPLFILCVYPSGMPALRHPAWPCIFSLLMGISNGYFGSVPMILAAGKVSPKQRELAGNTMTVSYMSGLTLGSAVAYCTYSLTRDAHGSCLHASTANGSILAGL", "experiment": "Inhibition of [3H]MPP+ uptake in I89M-transfected MDCK cells", "assay_type": "cell-based", "summary_of_the_method": "(§1)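 Stably transfected MDCK cells (YFP-tagged WT or I89M human PMAT) at confluence were exposed 1 min at 37°C in KRH buffer (pH 7.4) to [3H]MPP+ (1 μM) with or without test compound at various concentrations. Cells were washed in ice-cold KRH, counted by scintillation, and normalized to protein. IC50 came from fitting total uptake to a Hill-type equation with residual baseline. Wells in triplicate; three independent experiments on different passages; mean ± S.D.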"}, "WT PMAT": {"molecular_target": "T2, WT PMAT (Homo sapiens, UniProt Q7RTT9)", "T2 sequence (Q7RTT9 1-530)": "T1 sequence (Q7RTT9 1-530 I89M) with M89I", "experiment": "Inhibition of [3H]MPP+ uptake in WT PMAT-transfected MDCK cells", "assay_type": "cell-based", "summary_of_the_method": "as §1"}, "PMAT I89M mutant [2]": {"molecular_target": "T1, PMAT I89M mutant", "experiment": "Concentration-dependent [3H]MPP+ uptake", "assay_type": "cell-based", "details": "MPP+ as substrate", "summary_of_the_method": "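MDCK cells stably expressing YFP-tagged WT or I89M human PMAT (G418-selected, FACS-sorted) were grown 2–3 days to ~90–100% confluence. Cells were preincubated 15 min in KRH buffer (pH 7.4) at 37°C, then given various [3H]MPP+ concentrations for 1 min at 37°C. Uptake was read by scintillation and normalized to protein. Vector-cell uptake was subtracted, and Km and Vmax came from Michaelis-Menten nonlinear least-squares fits. Wells in triplicate; n=3 passages.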"}, "ENT2": {"tested_on": "ENT2", "details": "ENT2 transporters; cited from earlier work"}, "ENT1": {"molecular_target": "ENT1", "details": "mammalian ENT1 proteins; cited from earlier work"}},
  "note": "Positions count from the first letter of the chain named. Values joined by “and” are separate entries in the source; they are usually repeats but may differ in a detail not shown here. Equal values may be shown once.",
  "data": [
    {"smiles": "COc1cc(C(=O)OCCCN2CCCN(CCCOC(=O)c3cc(OC)c(OC)c(OC)c3)CC2)cc(OC)c1OC", "note": "[Dilazep, dilazep]", "values": [
      {"measurement": "IC50", "setting": "PMAT I89M mutant [1]", "value": "6.6 ± 0.5", "unit": "µM"},
      {"measurement": "Increase in transporter sensitivity to inhibition, I89M vs WT PMAT", "setting": "PMAT I89M mutant [1]; inhibition of MPP+ uptake", "value": "2.5 fold and ~ 2.5 fold"},
      {"measurement": "IC50", "setting": "WT PMAT", "value": "16.6 ± 2.1", "unit": "µM"}
    ]},
    {"smiles": "OCCN(CCO)c1nc(N2CCCCC2)c2nc(N(CCO)CCO)nc(N3CCCCC3)c2n1", "note": "[Dipyridamole, dipyridamole]", "values": [
      {"measurement": "IC50", "setting": "PMAT I89M mutant [1]", "value": "4.6 ± 1.8", "unit": "µM"},
      {"measurement": "Change in inhibition, I89M vs WT PMAT (in words)", "setting": "PMAT I89M mutant [1]; inhibition of MPP+ uptake", "value": "no significant changes"}
    ]},
    {"smiles": "C[n+]1ccc(-c2ccccc2)cc1", "note": "[MPP^+, 1-methyl-4-phenylpyridinium]", "values": [
      {"measurement": "Decrease in maximal transport velocity (Vmax), I89M vs WT PMAT", "setting": "PMAT I89M mutant [2]", "value": "2.7 fold and ~ 2.7 fold"},
      {"measurement": "Decrease in transport efficiency (Vmax/Km), I89M vs WT PMAT", "setting": "PMAT I89M mutant [2]", "value": 3.7, "unit": "fold"}
    ]},
    {"smiles": "O=[N+]([O-])c1ccc(CSc2ncnc3c2ncn3[C@@H]2O[C@H](CO)[C@@H](O)[C@H]2O)cc1", "note": "[NBMPR, nitrobenzylmercaptopurine riboside]", "values": [
      {"measurement": "Change in inhibition, I89M vs WT PMAT (in words)", "setting": "PMAT I89M mutant [1]; inhibition of MPP+ uptake", "value": "no significant changes"},
      {"measurement": "Concentration at which the transporter becomes sensitive", "setting": "ENT2", "value": "> 10", "unit": "µM"},
      {"measurement": "Kd", "setting": "ENT1", "value": "0.001 to 0.01", "unit": "µM"}
    ]}
  ]
}
